Source: BindingDB's records for doi:10.1016/j.bmc.2020.115710 (Indiana University School of Medicine, 2020)
pIC50: −log10 of the molar value.

How the values were obtained:
[1] = target: T1, Co-chaperonin GroES (Escherichia coli, UniProt Q7BGE6); test: Inhibition of Escherichia coli GroEL/ES assessed as inhibition of native malate dehydrogenase treated after denatured malate dehydrogenase completely refold
T1 sequence (Q7BGE6 whole entry): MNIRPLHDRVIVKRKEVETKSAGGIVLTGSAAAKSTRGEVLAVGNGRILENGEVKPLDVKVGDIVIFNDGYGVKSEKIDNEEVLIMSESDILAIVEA
In short: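 Counter-screen on native MDH activity: compounds are added only after GroEL/ES has fully refolded the denatured MDH, so the assay flags compounds that act on the MDH reporter reaction itself. IC50 values are averages from at least five replicates. […] DMSO serves as the negative control.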

[2] = target: T1, Co-chaperonin GroES; test: Inhibition of Escherichia coli GroEL/ES assessed as inhibition of native malate dehydrogenase treated after denatured malate dehydrogenase completely refold in presence of NfsB nitroreductase
In short: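 Native MDH counter-screen with 10 µg/mL E. coli NfsB nitroreductase added to the initial GroEL/ES-dMDH solution. Compounds are added after the EDTA quench, then incubated 10 min at 37°C with NADH to bioactivate nitrofurans. Compounds in the reporter step span 56 µM to 25 nM (3-fold series).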

Row | Structure (SMILES) | pIC50 [1] | pIC50 [2]
1 | CN(C)c1ccc(C(=O)N/N=C/c2ccc([N+](=O)[O-])o2)cc1 | < 4.20 | < 4.25
2 | O=C(N/N=C/c1ccc([N+](=O)[O-])o1)c1ccccc1 | < 4.20 | < 4.25
3 | COc1ccc(C(=O)N/N=C/c2ccc([N+](=O)[O-])o2)cc1 | < 4.20 | < 4.25
4 | O=C(N/N=C/c1ccc([N+](=O)[O-])o1)c1ccc(Cl)s1 | < 4.20 | < 4.25
5 | O=C(N/N=C/c1ccc([N+](=O)[O-])o1)c1cccs1 | < 4.20 | < 4.25
6 | O=C1CN(/N=C/c2ccc([N+](=O)[O-])o2)C(=O)N1 [MLS000028500] | < 4.20 | < 4.25
7 | O=C(N/N=C/c1ccc([N+](=O)[O-])o1)c1ccncc1 [N-[(E)-(5-nitro-2-furanyl)methylideneamino]-4-pyridinecarboxamide] | < 4.20 | < 4.25
8 | O=C(N/N=C/c1ccc([N+](=O)[O-])o1)c1ccc(O)cc1 [NIFUROXAZIDE] | < 4.20 | < 4.25
